# Measurements collected from several papers.
# Protocols differ between the studies behind these lines.
# Target: STE20-like serine/threonine-protein kinase (SLK, Homo sapiens, UniProt Q9H2G2)
Structure (SMILES),effect on,action,method,cell line,tested at,endpoint,value
CC(=O)C1=C(C)N(c2cccc(C(F)(F)F)c2)C(=O)N[C@@H]1c1ccc(C#N)nc1,cell-free assay,,competition with immobilised ligand,,1 µM,remaining binding,98.4%
Cc1ccc(Nc2nccc(N(C)c3ccc4c(C)n(C)nc4c3)n2)cc1S(N)(=O)=O,enzyme activity,inhibitor,,,0.5 µM,remaining activity,84.9%
CC1=C(C#N)C(c2ccc3c(c2)c(NC(=O)c2ccccc2C)nn3C)C(C#N)=C(C)N1,cell-free assay,,competition with immobilised ligand,,1 µM,remaining binding,88%
Cc1sc(C(=O)NC2COC2)cc1-n1cc(NC(=O)Nc2c(F)cccc2Cl)cn1,enzyme activity,inhibitor,,,10 µM,remaining activity,99.7%
CNC(=O)Nc1ccc2c(c1)CC[C@@]21OC(=O)N(CC(=O)N(Cc2ccc(F)cc2)[C@@H](C)C(F)(F)F)C1=O,cell-free assay,,competition with immobilised ligand,,1 µM,remaining binding,82%
CN1CC(Oc2cnc(C#N)cc2-c2ccn3nc(NC(=O)C4CC4)cc3c2)C1,enzyme activity,inhibitor,,,1 µM,inhibition,7%
CC(C)(C)c1nc(-c2cccc(NS(=O)(=O)c3c(F)cccc3F)c2F)c(-c2ccnc(N)n2)s1,enzyme activity,inhibitor,radiometric,,1 µM,remaining activity,90%
Nc1ncnc2occ(-c3ccc(NC(=O)Nc4cc(C(F)(F)F)ccc4F)cc3)c12,cell-free assay,inhibitor,,,20 µM,remaining signal,0.05%
N#CCCc1ccc2c(c1)-c1[nH]c3ccc([N+](=O)[O-])cc3c1CC(=O)N2,cell-free assay,,,,0.5 µM,remaining signal,87.2%
COc1cc(-c2cc(-c3ccc(N4CCNCC4)cc3)cnc2C)cc(OC)c1OC,enzyme activity,inhibitor,,,1 µM,inhibition,43%
Cn1c2c(c3ccc(Cl)c(Cl)c31)C(C#N)C(C)(C)NC2=O (stereo not shown),thermal stability,,DSF,,10 µM,ΔTm,-0.1 °C
O=C(Nc1cnn(-c2csc(C(=O)NC3COC3)c2)c1)Nc1c(F)cccc1Cl,enzyme activity,inhibitor,,,5 µM,remaining activity,95%
CN1CCN(c2cnc3c(C4CCN(C(=O)c5ccc(OC(F)(F)F)cc5N)CC4)ncnc3c2)CC1,cell-free assay,,competition with immobilised ligand,,1 µM,remaining binding,96%
CNC(=O)c1cc(Oc2ccc(NC(=O)Nc3ccc(Cl)c(C(F)(F)F)c3)cc2)ccn1,cell-free assay,,,,0.5 µM,remaining signal,96.8%
CCN1CCC2(CC1)NC(=O)c1c(c3ccc(Cl)c(Cl)c3n1C)C2C#N (racemic),thermal stability,,DSF,,10 µM,ΔTm,0.1 °C
COc1cc(Nc2c(C#N)cnc3cc(OCCCN4CCN(C)CC4)c(OC)cc23)c(Cl)cc1Cl,cell-free assay,,,,0.5 µM,remaining signal,21.6%
CCN1CCN(Cc2ccc(NC(=O)c3ccc(C)c(Oc4ccnc5[nH]ccc45)c3)cc2C(F)(F)F)CC1,target engagement in cells,inhibitor,chemoproteomics,Huh-7,10 µM,inhibition,-24.5%
CO[C@@H](C)c1c(Nc2ccc([C@H](N(C)C(=O)C3CCS(=O)(=O)CC3)C(F)(F)F)cc2)cnc2cc(Cl)nn12,cell-free assay,,competition with immobilised ligand,,1 µM,remaining binding,81%
Cn1c2c(c3ccccc31)C(C#N)C(C)(C)NC2=O (stereo not shown),thermal stability,,DSF,,10 µM,ΔTm,-0.1 °C
Cc1c[nH]c2nccc(Oc3c(F)cc(Nc4cc(Cl)nc(N)n4)cc3F)c12,cell-free assay,,competition with immobilised ligand,,0.1 µM,remaining binding,97%
COc1cc(Cl)c(C(=O)N[C@@H](CN[C@H]2CC[C@@H](N)CC2)Cc2ccc(C#N)cc2)cc1-c1ccc(CN[C@H](C)c2ccc(C)cc2)o1,enzyme activity,inhibitor,,,1 µM,remaining activity,95%
O=C1NC(c2ccccn2)Sc2ccccc21 (stereo not shown),cell-free assay,,competition with immobilised ligand,,1 µM,remaining binding,76%
CC/C(=N\NC(=O)NCc1cccc(O)c1)c1ccc(O)c(C)c1O,enzyme activity,inhibitor,,,0.1 µM,inhibition,4%
Cn1nc(C(=O)NCc2ccc(C(=O)O)cc2)cc1-c1ccc2[nH]ccc2c1,cell-free assay,,competition with immobilised ligand,,0.1 µM,remaining binding,65%
Cn1c2c(c3ccc(Cl)c(Cl)c31)C(C#N)C1(CCOCC1)NC2=O (stereo not shown),thermal stability,,DSF,,10 µM,ΔTm,-0.4 °C
